Assay results taken from ChEMBL document CHEMBL3352048, “Development of 2-(4-oxoquinazolin-3(4H)-yl)acetamide derivatives as novel enoyl-acyl carrier protein reductase (InhA) inhibitors for the treatment of tuberculosis” (Eur J Med Chem, 2014).
Values after ≈ are worked out from the molar mass of the structure shown.

Experiments:
[1] = tested on: Mycobacterium tuberculosis; assay: Antimycobacterial activity against Mycobacterium tuberculosis H37Rv ATCC 27294 after 28 days by two-fold serial dilution assay; type: functional; conditions: H37Rv ATCC 27294, 672 h
Procedure, shortened: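 Agar dilution test against M. tuberculosis H37Rv (ATCC27294). Drug concentrations ran from 50 µg/mL to 0.78 µg/mL, tested in duplicate. MIC was taken as the minimum concentration inhibiting growth.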

[2] = Cytotoxicity against mouse RAW264.7 cells at 100 uM after 72 hrs by MTT assay; type: cell-based; conditions: read-out: INH
Procedure, shortened: (§1)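 RAW 264.7 mouse leukemic monocyte macrophages were exposed to compound for 72 h, tested at concentrations up to 100 µM. Viability was read as MTT conversion to formazan (CellTiter 96 non-radioactive proliferation assay). Results are reported as percentage inhibition.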

[3] = biological target: T1, Enoyl-[acyl-carrier-protein] reductase [NADH] (Mycobacterium tuberculosis) (UniProt P9WGR1); assay: Inhibition of Mycobacterium tuberculosis recombinant InhA expressed in Escherichia coli BL21 (DE3) using 2-trans-decenoyl substrate at 10 uM by spectrophotometry
T1 sequence (whole entry): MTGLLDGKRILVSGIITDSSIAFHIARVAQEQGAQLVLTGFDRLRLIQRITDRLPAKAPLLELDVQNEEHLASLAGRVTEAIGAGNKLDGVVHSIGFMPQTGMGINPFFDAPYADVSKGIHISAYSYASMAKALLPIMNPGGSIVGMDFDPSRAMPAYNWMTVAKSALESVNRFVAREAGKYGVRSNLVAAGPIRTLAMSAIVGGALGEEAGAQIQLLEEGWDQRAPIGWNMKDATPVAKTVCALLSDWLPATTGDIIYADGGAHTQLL
Procedure, shortened: (§2)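 Recombinant M. tuberculosis InhA was expressed in E. coli and purified. Inhibition was screened as percent inhibition at 10 µM. IC50 values came from dose-response curves of log concentration versus % inhibition.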

[4] = Cytotoxicity against mouse RAW264.7 cells at 50 uM after 72 hrs by MTT assay; type: cell-based; conditions: read-out: INH; procedure, shortened: as §1
[5] = biological target: T2, Enoyl-[acyl-carrier-protein] reductase [NADH] (Mycobacterium tuberculosis, UniProt P9WGR1); assay: Inhibition of Mycobacterium tuberculosis recombinant InhA expressed in Escherichia coli BL21 (DE3) using 2-trans-decenoyl substrate by spectrophotometry; procedure, shortened: as §2
T2 sequence (P9WGR1 whole entry): T1 sequence (whole entry)

[6] = tested on: Mycobacterium tuberculosis; assay: Antimycobacterial activity against Mycobacterium tuberculosis H37Rv ATCC 27294 after 28 days by two-fold serial dilution assay in presence of […] piperine efflux pump inhibitor; type: functional; conditions: H37Rv ATCC 27294, 672 h

CC1COc2c(N3CCN(C)CC3)c(F)cc3c(=O)c(C(=O)O)cn1c23 (stereo not drawn) [OFLOXACIN]
MIC [1]: 2.16 µM (≈ 0.781 µg/mL)

O=C(Cn1cnc2ccc(Cl)cc2c1=O)NCc1ccco1
cytotoxicity at 72 h, 100 µM [2]: 42.5%
inhibition [3]: 82.4%
cytotoxicity at 72 h, 50 µM [4]: 30.7%
MIC [1]: 4.91 µM (≈ 1.56 µg/mL)
IC50 [5]: 3.12 µM
MIC [6]: 4.91 µM

O=C(Cn1cnc2ccccc2c1=O)Nc1cc(C(F)(F)F)ccc1Cl
cytotoxicity at 72 h, 100 µM [2]: 35.6%
inhibition [3]: 58.1%
cytotoxicity at 72 h, 50 µM [4]: 10.1%
MIC [1]: 8.18 µM (≈ 3.12 µg/mL)
IC50 [5]: 8.16 µM
MIC [6]: 2.04 µM

Cc1nc2ccc(Cl)cc2c(=O)n1CC(=O)NCc1cccs1
cytotoxicity at 72 h, 100 µM [2]: 51.7%
inhibition [3]: 70.2%
cytotoxicity at 72 h, 50 µM [4]: 47.5%
MIC [1]: 18 µM (≈ 6.25 µg/mL)
IC50 [5]: 6.76 µM
MIC [6]: 4.48 µM

O=C(Cn1cnc2ccccc2c1=O)Nc1nccs1
inhibition [3]: 31%

O=C(Cn1cnc2ccccc2c1=O)NCc1ccco1
cytotoxicity at 72 h, 100 µM [2]: 13.7%
inhibition [3]: 46.1%
cytotoxicity at 72 h, 50 µM [4]: 1.96%
MIC [1]: 5.5 µM (≈ 1.56 µg/mL)
MIC [6]: 2.75 µM

O=C(Cn1cnc2ccc(Cl)cc2c1=O)Nc1cc(C(F)(F)F)ccc1Cl
cytotoxicity at 72 h, 100 µM [2]: 53.6%
inhibition [3]: 80.1%
cytotoxicity at 72 h, 50 µM [4]: 48.9%
MIC [1]: 3.74 µM (≈ 1.56 µg/mL)
IC50 [5]: 4.56 µM
MIC [6]: 1.87 µM

CO[C@H]1/C=C/O[C@@]2(C)Oc3c(C)c(O)c4c(O)c(c(/C=N/N5CCN(C)CC5)c(O)c4c3C2=O)NC(=O)/C(C)=C\C=C\[C@H](C)[C@H](O)[C@@H](C)[C@@H](O)[C@@H](C)[C@H](OC(C)=O)[C@@H]1C [RIFAMPIN]
MIC [1]: 0.15 µM (≈ 0.123 µg/mL)

Cc1nc2ccc(Cl)cc2c(=O)n1CC(=O)Nc1ccccc1
cytotoxicity at 72 h, 100 µM [2]: 28.7%
inhibition [3]: 88.1%
cytotoxicity at 72 h, 50 µM [4]: 19.9%
MIC [1]: 4.76 µM (≈ 1.56 µg/mL)
IC50 [5]: 3.12 µM
MIC [6]: 2.38 µM

O=C(Cn1cnc2ccc(Cl)cc2c1=O)NCc1nc2ccc([N+](=O)[O-])cc2s1
cytotoxicity at 72 h, 100 µM [2]: 62.8%
inhibition [3]: 45.6%
cytotoxicity at 72 h, 50 µM [4]: 15.8%
MIC [1]: 30.1 µM (≈ 12.9 µg/mL)
MIC [6]: 30.1 µM

Cc1cccc(NC(=O)Cn2cnc3ccccc3c2=O)c1
inhibition [3]: 14.5%

O=C(Cn1cnc2ccc(Cl)cc2c1=O)NCc1cccs1
cytotoxicity at 72 h, 100 µM [2]: 45.2%
inhibition [3]: 68.9%
cytotoxicity at 72 h, 50 µM [4]: 32.4%
MIC [1]: 9.36 µM (≈ 3.12 µg/mL)
IC50 [5]: 7.12 µM
MIC [6]: 2.33 µM

Cc1nc2ccc(Cl)cc2c(=O)n1CC(=O)NCc1ccco1
cytotoxicity at 72 h, 100 µM [2]: 5.37%
inhibition [3]: 78.1%
cytotoxicity at 72 h, 50 µM [4]: 3.36%
MIC [1]: 4.7 µM (≈ 1.56 µg/mL)
IC50 [5]: 4.52 µM
MIC [6]: 1.17 µM

Cc1nc2ccccc2c(=O)n1CC(=O)NCc1cccs1
cytotoxicity at 72 h, 100 µM [2]: 38.6%
inhibition [3]: 68.2%
cytotoxicity at 72 h, 50 µM [4]: 35.6%
MIC [1]: 9.97 µM (≈ 3.12 µg/mL)
IC50 [5]: 6.01 µM
MIC [6]: 4.97 µM

Cc1nc2ccccc2c(=O)n1CC(=O)NCc1nc2ccc([N+](=O)[O-])cc2s1
cytotoxicity at 72 h, 100 µM [2]: 37.4%
inhibition [3]: 64%
cytotoxicity at 72 h, 50 µM [4]: 34%
MIC [1]: > 63.2 µM
IC50 [5]: 6.16 µM

O=C(Cn1cnc2ccccc2c1=O)NCc1cccs1
cytotoxicity at 72 h, 100 µM [2]: 41.4%
inhibition [3]: 33.7%
cytotoxicity at 72 h, 50 µM [4]: 4.38%
MIC [1]: 5.21 µM (≈ 1.56 µg/mL)
MIC [6]: 1.3 µM

O=C(Cn1cnc2ccc(Cl)cc2c1=O)Nc1ccccc1
cytotoxicity at 72 h, 100 µM [2]: 53%
inhibition [3]: 58.3%
cytotoxicity at 72 h, 50 µM [4]: 3.51%
MIC [1]: 4.97 µM (≈ 1.56 µg/mL)
IC50 [5]: 7.78 µM
MIC [6]: 1.24 µM

O=C(Cn1cnc2ccccc2c1=O)NCc1nc2ccc([N+](=O)[O-])cc2s1
cytotoxicity at 72 h, 100 µM [2]: 50.5%
inhibition [3]: 72.2%
cytotoxicity at 72 h, 50 µM [4]: 13.1%
MIC [1]: 4.09 µM (≈ 1.62 µg/mL)
IC50 [5]: 5.12 µM
MIC [6]: 1.02 µM

Cc1nc2ccccc2c(=O)n1CC(=O)Nc1ccccc1
cytotoxicity at 72 h, 100 µM [2]: 29.7%
inhibition [3]: 60.1%
cytotoxicity at 72 h, 50 µM [4]: 11.2%
MIC [1]: 10.7 µM (≈ 3.12 µg/mL)
IC50 [5]: 8.92 µM
MIC [6]: 5.31 µM

O=C(Cn1cnc2ccccc2c1=O)Nc1cc(Cl)ccc1Cl
inhibition [3]: 16.3%

Cc1nc2ccccc2c(=O)n1CC(=O)NCc1ccco1
cytotoxicity at 72 h, 100 µM [2]: 41.5%
inhibition [3]: 70.1%
cytotoxicity at 72 h, 50 µM [4]: 25.5%
MIC [1]: 84.1 µM (≈ 25 µg/mL)
IC50 [5]: 6.86 µM
MIC [6]: 42 µM

NNC(=O)c1ccncc1 [ISONIAZID]
MIC [1]: 0.72 µM (≈ 0.0987 µg/mL)

Cc1nc2ccc(Cl)cc2c(=O)n1CC(=O)NCc1nc2ccc([N+](=O)[O-])cc2s1
cytotoxicity at 72 h, 100 µM [2]: 33.7%
inhibition [3]: 54.1%
cytotoxicity at 72 h, 50 µM [4]: 28.4%
MIC [1]: 58.2 µM (≈ 25.8 µg/mL)

O=C(Cn1cnc2ccccc2c1=O)Nc1ccccc1
cytotoxicity at 72 h, 100 µM [2]: 31.1%
inhibition [3]: 52.1%
cytotoxicity at 72 h, 50 µM [4]: 21.2%
MIC [1]: 11.2 µM (≈ 3.12 µg/mL)
MIC [6]: 5.58 µM

CC[C@@H](CO)NCCN[C@@H](CC)CO [ETHAMBUTOL]
MIC [1]: 7.64 µM (≈ 1.56 µg/mL)
